Like-named read-outs stand apart in the source and are kept apart here.
Experiments:
[1] = biological target: CFTR gating site (Homo sapiens, UniProt P13569); format: biochemical
Summary of the method: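 Gating-site Kd was taken as the apparent K1/2 for stimulation of WT CFTR open probability at −80 mV, from Hill fits to Po dose–response curves, with binding assumed voltage independent. ΔG°binding = kT·ln(Kd).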

[2] = biological target: T1, K1250A CFTR (Homo sapiens, UniProt P13569, K1250A); assay: Macroscopic pore-block/permeation assay on locked-open K1250A CFTR currents; format: biochemical; details: for fractional current of locked-open K1250A CFTR: 210 µM NPPB, 32 mM 3NB, 20 mM 3PP
T1 sequence (P13569 whole entry K1250A, the tested form may be a part): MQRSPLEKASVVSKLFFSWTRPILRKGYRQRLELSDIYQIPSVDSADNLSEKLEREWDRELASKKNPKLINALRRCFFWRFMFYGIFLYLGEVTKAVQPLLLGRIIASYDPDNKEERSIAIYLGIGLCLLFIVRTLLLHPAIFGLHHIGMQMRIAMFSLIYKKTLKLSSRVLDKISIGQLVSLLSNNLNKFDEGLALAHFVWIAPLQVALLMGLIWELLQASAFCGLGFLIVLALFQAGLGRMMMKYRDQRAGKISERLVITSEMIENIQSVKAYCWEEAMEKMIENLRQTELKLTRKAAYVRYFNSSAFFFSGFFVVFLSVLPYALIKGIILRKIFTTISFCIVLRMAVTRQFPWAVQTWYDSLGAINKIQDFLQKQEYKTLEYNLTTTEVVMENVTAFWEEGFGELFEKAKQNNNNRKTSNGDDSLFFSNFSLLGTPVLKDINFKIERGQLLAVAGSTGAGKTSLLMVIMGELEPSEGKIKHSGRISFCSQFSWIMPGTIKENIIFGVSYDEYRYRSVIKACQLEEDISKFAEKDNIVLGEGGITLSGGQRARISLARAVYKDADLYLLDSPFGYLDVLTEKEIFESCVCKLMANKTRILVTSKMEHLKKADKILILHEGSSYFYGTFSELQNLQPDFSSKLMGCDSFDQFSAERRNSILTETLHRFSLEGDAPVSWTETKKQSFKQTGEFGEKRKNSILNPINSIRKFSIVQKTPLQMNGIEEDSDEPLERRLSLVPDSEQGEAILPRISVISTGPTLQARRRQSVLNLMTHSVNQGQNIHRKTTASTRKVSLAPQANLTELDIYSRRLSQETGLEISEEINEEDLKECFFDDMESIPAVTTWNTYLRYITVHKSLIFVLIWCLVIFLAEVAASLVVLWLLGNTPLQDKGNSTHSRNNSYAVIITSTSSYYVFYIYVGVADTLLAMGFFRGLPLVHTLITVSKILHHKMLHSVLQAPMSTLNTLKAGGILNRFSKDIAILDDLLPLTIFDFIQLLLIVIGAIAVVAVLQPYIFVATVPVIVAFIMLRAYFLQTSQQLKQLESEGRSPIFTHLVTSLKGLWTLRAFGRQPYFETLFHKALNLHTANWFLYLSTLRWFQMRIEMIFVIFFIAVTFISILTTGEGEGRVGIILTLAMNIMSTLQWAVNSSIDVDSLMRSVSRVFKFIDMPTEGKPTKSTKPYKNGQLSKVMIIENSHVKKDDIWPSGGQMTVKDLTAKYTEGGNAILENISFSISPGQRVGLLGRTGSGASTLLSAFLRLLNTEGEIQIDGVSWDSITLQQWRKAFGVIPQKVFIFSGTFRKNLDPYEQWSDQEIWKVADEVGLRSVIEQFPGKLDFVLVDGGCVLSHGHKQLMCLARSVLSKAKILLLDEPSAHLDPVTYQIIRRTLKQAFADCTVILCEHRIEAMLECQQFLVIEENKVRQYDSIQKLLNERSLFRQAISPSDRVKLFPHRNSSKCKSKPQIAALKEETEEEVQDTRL
Summary of the method: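 K1250A channels were locked open by removing 10 mM MgATP, in inside-out oocyte patches at 25°C, −80 and 60 mV. Test compounds were applied briefly alone or pairwise (head fragment 32 mM, tail fragment 20 mM, parent 210 µM). Tail stock 50 mM was titrated with sulfuric acid (~0.45 mol/mol), so sulfate 1–20 mM was tested separately. Fractional current = quasi-steady drug current ÷ mean pre/post current. Apparent KI came from dose–response fits.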

[3] = biological target: T1, K1250A CFTR; assay: Steady-state versus locked-open K1250A CFTR currents; format: biochemical; details: 32 mM 3NB, 20 mM 3PP; 10 mM ATP; −20 mV
Summary of the method: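 K1250A CFTR was recorded at −20 mV in 10 mM ATP, 25°C. Head (32 mM) or tail (20 mM) fragment was applied for long periods to channels gating at steady state (I/Icontrol), and briefly to locked-open channels after ATP removal (i/icontrol). Po change = (I/Icontrol)/(i/icontrol).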

[4] = biological target: T1, K1250A CFTR; assay: Macroscopic nonhydrolytic closing rate of K1250A CFTR after ATP removal; format: biochemical
Summary of the method: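 Nonhydrolytic closure of K1250A CFTR was studied in inside-out oocyte patches at 25°C, with channels gating in 10 mM MgATP after PKA prephosphorylation. The rate was the inverse of a single-exponential fit to current decay after ATP removal, normalized to same-patch control. Parent-compound series was recorded at −40 mV, fragment series at −20 mV. Mean ± SEM of at least five.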

[5] = biological target: T2, WT CFTR (Homo sapiens, UniProt P13569); assay: Macroscopic; format: biochemical
T2 sequence (P13569 whole entry): as the sequence (P13569 whole entry K1250A, the tested form may be a part) above, with A1250K counted along it
Summary of the method: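 Human WT CFTR from cRNA (0.1–10 ng) was expressed in Xenopus oocytes; excised inside-out patches at 25°C, NMDG-Cl solutions, bath pH 7.1. Channels were prephosphorylated with 300 nM PKA catalytic subunit and gated in 2 mM MgATP ± test compound. Current decay after sudden ATP removal was fitted to a single exponential (rate = 1/τ), normalized to same-patch control and rescaled by pooled control mean. Mean ± SEM, n ≥ 5.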

[6] = biological target: T2, WT CFTR; assay: Single-channel steady-state kinetic analysis of WT CFTR; format: biochemical; details: 20 mM 3PP, −80 mV
Summary of the method: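 Steady-state WT CFTR gating was recorded after PKA prephosphorylation, in 2 mM ATP at −80 mV and 25°C. Patches held one active channel for the 32 mM head fragment, or one to four for the 20 mM tail fragment. Traces were filtered at 100 Hz (control, tail) or 50 Hz (head) and idealized by half-amplitude threshold. Events were fitted by maximum likelihood to a closed-open-blocked scheme (dead times 4 and 6 ms), yielding τb and τib.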

[7] = biological target: T2, WT CFTR; assay: Steady-state macroscopic WT CFTR currents; format: biochemical
[8] = biological target: CFTR pore-binding site (Homo sapiens, UniProt P13569, K1250A); assay: Estimated dissociation constants and free enthalpies of binding in the pore; format: biochemical; details: Kd(0) estimate for binding in the pore
CFTR pore-binding site, sequence (P13569 whole entry K1250A): as the sequence (P13569 whole entry K1250A, the tested form may be a part) above

[9] = biological target: T3, E1371S CFTR (Homo sapiens, UniProt P13569, E1371S); format: biochemical; details: 80 mM MOPS−; −120 mV
T3 sequence (P13569 whole entry E1371S): as the sequence (P13569 whole entry K1250A, the tested form may be a part) above, with A1250K, E1371S counted along it
Summary of the method: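 E1371S CFTR channels were locked open in inside-out oocyte patches at 25°C, phosphorylated by PKA or endogenously. After ATP removal, test compound was applied briefly with or without 80 mM MOPS− (MOPS solutions pH 7.2, ~50% ionized). Fractional current = quasi-steady current in drug ÷ mean of pre- and post-exposure currents. Apparent KI was taken from dose–response fits. Mean ± SEM, n ≥ 5.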

[10] = biological target: T3, E1371S CFTR; details: read-out: apparent KI for pore block; −120 mV; ref Csanády and Töröcsik, 2014; cited from earlier work
[11] = tested on: ΔF508 CFTR; details: in vitro, cited from earlier work

CFTR gating site, sequence (P13569 whole entry): as the sequence (P13569 whole entry K1250A, the tested form may be a part) above, with A1250K counted along it

NCCCc1ccccc1 [3PP, 3-phenylpropylamine]
Kd [1]: 6 mM | effects on unitary currents ([2]; 20 mM 3PP-sulfate): ~10% | fractional current of locked-open K1250A CFTR ([2]; 60 mV): ~1.11 | EC50 ([2]; K1/2 for enhancement of locked-open K1250A current, 60 mV, tentative Hill fit): ~10 mM | enhancement of the rate of ion flow through locked-open K1250A channels ([2]; positive voltages (60 mV), high 3PP concentrations): ~10% | fractional current of locked-open K1250A CFTR ([2]; −80 mV): ~0.91 | effect on Po of K1250A CFTR [3]: no change in Po | acceleration of K1250A closing rate ([4]; 20 mM 3PP, −20 mV): ~20% | slowing of WT CFTR hydrolytic closing rate ([5]; 20 mM 3PP-sulfate, −80 mV): ~2.5 fold | effect on unitary current amplitude [6]: little affected unitary current amplitude | effect on mean burst duration τb ([6]; 32 mM 3NB, 2 mM ATP): prolonged τb | effect on mean interburst duration τib ([6]; 32 mM 3NB, 2 mM ATP): did not affect τib | stimulation of single-channel Po ([6]; 32 mM 3NB, 2 mM ATP): twofold | stimulation of open probability for WT CFTR ([7]; high concentrations, −80 mV, macroscopic): two- to threefold | Kd ([8]; assuming z = 0.1): 12.6 mM | Kd ([8]; assuming z = 0.2): 16 mM | Kd ([8]; assuming z = 0.5): 32 mM

O=S(=O)(O)CCCN1CCOCC1 [MOPS^−, reference compound]
reduction of macroscopic current through locked-open E1371S channels [9]: ~90% | effect on K1250A closing rate ([4]; 80 mM MOPS−, −40 mV): neither affected K1250A closing rate | Ki [10]: 8.3 mM | effect on WT CFTR closing rate ([5]; 80 mM MOPS−, −120 mV): little affected

CC(C)(C)c1cc(C(C)(C)C)c(NC(=O)c2c[nH]c3ccccc3c2=O)cc1O [VX-770]
stimulation of ΔF508 CFTR currents ([11]; ref Kopeikin et al., 2014): 10–20 fold | stimulation of ΔF508 CFTR currents ([11]; ref Van Goor et al., 2009): ~5 fold

O=S(=O)(O)O [sulfate]
effect on locked-open channel currents ([2]; 60 mV): did not affect locked-open channel currents | sulfate concentration yielding maximal pore block ([2]; −80 mV, anomalous dose dependence): ~5 mM | effect on WT CFTR closing rate ([5]; 10 mM sulfate): did not affect WT CFTR closing rate | effect on WT CFTR open probability / gating ([7]; 10 mM sulfate): little effect
